Most compounds without a hit are left out; they make up all but 2.3% or so of the library.
NPY-Y1 antag: NPY-Y1 (human) receptor antagonism; P25929; HEK293-CNG Y1 cells, membrane potential fluorescence; NPY at EC95, then isoproterenol; inhibition, % at 3.6 µM; 200,000 tested, 1% active; AID 1040;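 active means inhibition above the campaign mean inhibition of all tested compounds plus 3 SD, cut at about 20% in these data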
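Material: HEK293 Y1/CNG channel cell line | Also added: NPY (25 nM), isoproterenol (1 µM), Ro 20-1724 (25 µM) | Compound: One concentration, 3.6 µM, in 0.4% DMSO | Schedule: 3 h dye uptake, 1 h room-temperature compound, 45 min post-isoproterenol | Signal: Membrane-potential fluorescent dye readout | Read-out: % inhibition of NPY effect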
NPY Y2 blocker: blocks the human neuropeptide Y Y2 receptor; NPY-Y2 expressing cells, antagonist mode; inhibition, % at 2.7 µM; 140,000 tested, 0.99% active; AID 793; P49146
Target sequence (P49146 whole entry, looked up): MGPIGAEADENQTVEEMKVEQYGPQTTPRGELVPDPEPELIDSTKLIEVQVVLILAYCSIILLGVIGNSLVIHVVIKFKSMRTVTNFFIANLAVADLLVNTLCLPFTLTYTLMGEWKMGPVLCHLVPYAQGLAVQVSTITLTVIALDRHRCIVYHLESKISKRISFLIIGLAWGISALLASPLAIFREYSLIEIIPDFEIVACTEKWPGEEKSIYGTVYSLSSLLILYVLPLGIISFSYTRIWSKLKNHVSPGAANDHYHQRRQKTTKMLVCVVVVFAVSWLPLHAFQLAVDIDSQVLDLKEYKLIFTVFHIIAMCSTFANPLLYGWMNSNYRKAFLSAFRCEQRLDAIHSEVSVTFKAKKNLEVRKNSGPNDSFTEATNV
Tb hexokinase: T. brucei hexokinase 1 inhibition | inhibition, % at 10 µM | 220,000 tested, 0.11% active | recombinant TbHK1, G6PDH-coupled NADH A340 | AID 1430;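 active means inhibition of 50% or more in the single-dose primary screen; inactive means inhibition below 50%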
NPY2 pot ag: potentiates or activates human NPY-Y2 receptor. P49146. cells expressing NPY-Y2, potentiator/agonist read-out. activation, % at 3.6 µM. 220,000 tested, 0.45% active. AID 1359; in the data active means activation above about 27%;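 further: cells stimulated with NPY near EC25 plus isoproterenol at EC100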
NPY-Y1 PAM-ag: human NPY-Y1 potentiation or agonism, primary screen. P25929. NPY-Y1 expressing cells, potentiator/agonist activation. activation, % at 3.6 µM. 220,000 tested, 0.37% active. AID 1304; in the data active means activation above about 33%, passing the limit was not always enough;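 further: cells stimulated with NPY at EC10 then isoproterenol at EC100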
m-calpain inh: inhibitors of pig calpain II | purified calpain II, fluorogenic peptide substrate, 30 min | inhibition, % at 16 µM | 220,000 tested, 0.37% active;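 active means inhibition above about 50%, limit read from the data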
NPY1 antag conf: human NPY-Y1 antagonism, confirmation; shares compounds with NPY-Y1 antag; HEK293-CNG NPY-Y1, membrane potential fluorescence, cAMP; NPY challenge against isoproterenol-raised cAMP; inhibition, % at 3.6 µM; 1,200 tested, 21% active; AID 1254; in the data active means inhibition above about 20%
NPY2 antag ctr: antagonizes human NPY-Y2, counter-screen to NPY-Y1 antagonists; AID 1255; inhibition, % at 3.6 µM; shares compounds with NPY-Y1 antag; 1,200 tested, 28% active; HEK293 NPY-Y2 CNG membrane potential fluorescence, antagonism; cells given NPY, then isoproterenol
Numbers stand for hits; n = inactive; x = not tested or not shown. Unless noted, no stated cut-off is given here; in the data, active means inhibition above about 17%; inactive means the rest.

SMILES | NPY-Y1 antag | NPY Y2 blocker | Tb hexokinase | NPY2 pot ag | NPY-Y1 PAM-ag | m-calpain inh | NPY1 antag conf | NPY2 antag ctr
CCN(CC)CCCNc1nc2ccccc2[nH]1 | 30.1 | n | n | n | n | n | n | n
CC(C)c1ccc(O)c(N)c1 | n | n | n | n | n | n | x | x
O=C(COC(=O)C1CC(O)CN1S(=O)(=O)c1ccc(Cl)cc1)c1cccc(Cl)c1 (configuration not stated) | n | n | n | n | n | n | x | x
COc1ccccc1CNC(=O)C(NC(=O)c1ccccc1C)C(C)C (configuration not stated) | n | x | n | n | n | n | x | x
O=C(COC(=O)COc1ccc2ccccc2c1)NCC(F)(F)F | 29 | x | n | n | n | n | n | n
O=[N+]([O-])c1ccc(N2CCN(S(=O)(=O)c3ccccc3)CC2)c2cccnc12 | n | x | n | n | n | n | x | x
Cc1ccc(C)c(C(=O)CN2C3=NCCCN3c3ccccc32)c1 | 25.9 | n | n | n | n | n | n | n
O=C(NCC(c1cccnc1)N1CCN(c2ccc(F)cc2)CC1)C1CCCCC1 (configuration not stated) | 65.8 | n | n | n | n | n | n | n
COc1cc(/C=N/NC(=O)CCOc2ccccc2C)cc(Br)c1O | n | x | n | n | n | n | x | x
CC(=O)CSc1nnc(-c2ccc3c(c2)OCO3)o1 | 21 | n | n | n | n | n | n | n
Fc1ccccc1C1c2[nH]c3ccccc3c2CCN1Cc1cccn1-c1ncccn1 (configuration not stated) | 29 | x | n | n | n | n | n | n
COc1ccc(-c2nc(CN3CCN(c4cc(C)nc(C)c4)CC3)c(C)o2)c2ccccc12 | 23 | x | n | n | n | n | n | 29
O=C(NCC(=O)N(c1cccc(F)c1)C(C(=O)NC1CCCC1)c1cccnc1)c1cccs1 (configuration not stated) | n | x | n | n | n | n | x | x
O=C(/C=C/c1ccccc1)NCCSCc1ccc(Cl)cc1 | 21 | n | n | n | n | n | n | n
CC(C)Cn1c(N)c(C(=O)COC(=O)c2ccncc2)c(=O)n(C)c1=O | n | n | n | n | n | n | x | x
O=[N+]([O-])c1cc2c(c(CSc3ncccn3)c1)OCOC2 | 24 | x | n | n | n | n | n | n
COc1ccccc1-n1c(C)nc2cc(C(=O)NCCN3CCOCC3)ccc21 | n | x | n | n | n | n | x | x
O=C(CN1CCN(Cc2ccc(Cl)cc2)CC1)N/N=C/c1cccs1 | x | x | n | n | n | n | x | x
COc1cc(-c2csc(N3CCOCC3)n2)cc(OC)c1OC | n | n | n | n | n | n | x | x
COc1ccc(C2=NOC(C(=O)NCc3cccs3)C2)cc1OC (configuration not stated) | 23 | n | n | n | n | n | n | n
N#C/C(=C\c1ccc(OCC(N)=O)cc1)S(=O)(=O)c1ccccc1 | n | x | n | n | n | n | x | x
O=C(c1cnccn1)N(Cc1ccco1)C1(C(=O)NC2CCCCC2)CCCCC1 | 31 | n | n | n | n | n | 27 | n
CCC(=O)NS(=O)(=O)c1cccnc1Nc1ccccc1Cl | 24 | n | n | n | n | n | 22 | 19
COc1cc(CNCc2ccc(SC)cc2)cc(OC)c1 | n | n | n | n | n | n | x | x
CCOc1cc(C2C3=C(CC(C)(C)CC3=O)Nc3n[nH]c(C)c32)ccc1O (configuration not stated) | 42 | x | n | n | n | n | 26 | 40
SMILES | NPY-Y1 antag | NPY Y2 blocker | Tb hexokinase | NPY2 pot ag | NPY-Y1 PAM-ag | m-calpain inh | NPY1 antag conf | NPY2 antag ctr
COc1ccc(N(C)S(=O)(=O)c2cccc(C(=O)Nc3nc4ccccc4[nH]3)c2)cc1 | n | x | n | n | n | n | x | x
Cc1noc(C)c1S(=O)(=O)Nc1ccccc1N1CCOCC1 | x | x | n | n | n | n | x | x
CC(Sc1nnc(-c2cccs2)n1Cc1ccccc1)C(=O)NCc1ccc2c(c1)OCO2 (configuration not stated) | 24 | n | n | n | n | n | n | n
Cc1cc(NC(=O)/C=C/c2ccccc2)c(C(C)C)cc1O | 28 | x | n | n | n | n | 25 | 24
CC#CCN(CC#CC)S(=O)(=O)c1ccc(-n2cnnn2)c(OC)c1 | 20.8 | n | n | n | n | n | n | n
CCc1noc(C)c1C(=O)Nc1nc(-c2cc(C)ccc2C)c(C)s1 | n | n | n | n | n | n | x | x
Cc1nc(CN2CCCCC2)cc(=O)[nH]1 | n | x | n | n | n | n | x | x
Cc1c(C(=O)N2CCOCC2)[nH]c2c1C(=O)CC(c1ccccc1Cl)C2 (configuration not stated) | 24 | n | n | n | n | n | n | 18
Cc1ccc(Cn2c(=N)c(C(=O)NCc3ccco3)cc3c(=O)n4ccccc4nc32)cc1 | 36 | n | n | n | n | n | n | n
COC(=O)c1c(NC(=O)C2CCCCC2C(=O)O)sc2c1CCCCC2 (configuration not stated) | 89 | x | n | n | n | n | n | n
CCOC(=O)c1c(C)[nH]c(C(=O)COC(=O)/C=C/c2ccc(OCC#N)c(OC)c2)c1C | n | x | n | n | n | n | x | x
COCCNC(=O)C(c1ccc(F)cc1)N(C(=O)CCC(=O)Nc1nccs1)c1ccc(C)cc1 (configuration not stated) | n | x | n | n | n | n | x | x
Cc1ccc(CSCCNC(=O)CSCc2ccc([N+](=O)[O-])cc2)cc1 | n | n | n | n | n | n | x | x
CCCC(OC(=O)CN1C(=O)COc2ccccc21)C(=O)NC1CCCC1 (configuration not stated) | 24 | n | n | n | n | n | n | n
NNC(=O)c1sccc1OCc1cccc(C(F)(F)F)c1 | n | x | n | n | n | n | x | x
Cc1cc2ncn(-c3ncnc4scc(-c5ccccc5)c34)c2cc1C | 31.1 | n | n | n | n | n | n | n
c1ccc(-n2cc(CN3CCCC3)c(-c3ccc4c(c3)OCO4)n2)cc1 | n | x | n | n | n | n | x | x
CCCCNC(=S)N(C)/N=C/c1ccc2c(c1)OCO2 | 22 | n | n | n | n | n | n | n
C1=C(c2ccccc2)Nc2ccccc2N=C1c1ccccc1 | 25 | n | n | n | n | n | n | n
CCOc1ccccc1CN1CCC(CO)(CCOc2ccccc2)CC1 | 31.4 | x | n | n | n | n | n | n
CN(Cc1c(C(=O)N2CCc3ccccc3C2)nc2ccc(Cl)cn12)C(C1CC1)C1CC1 | 25 | x | n | n | n | n | n | n
CN1\C(=C/C=C/C=C/C=[N+](C)C)C(C)(C)c2ccccc21 | 151 | x | n | n | n | n | 195 | 145
COc1ccc([N+](=O)[O-])cc1NC(=O)c1cc(C)c(C)o1 | n | x | n | n | n | n | x | x
CC(=O)N/N=C/C1=CCC2CC1C2(C)C (configuration not stated) | n | x | n | n | n | n | x | x
COc1ccc(C(=O)C2CCCN(Cc3cccn3-c3ccc(Cl)cn3)C2)c(OC)c1 (configuration not stated) | 50 | x | n | n | n | n | 29 | 31

Source: PubChem BioAssay
